Data set [1] has as its target T1, Muscarinic acetylcholine receptor M2 (Sus scrofa, UniProt P06199).
T1 sequence (P06199 whole entry): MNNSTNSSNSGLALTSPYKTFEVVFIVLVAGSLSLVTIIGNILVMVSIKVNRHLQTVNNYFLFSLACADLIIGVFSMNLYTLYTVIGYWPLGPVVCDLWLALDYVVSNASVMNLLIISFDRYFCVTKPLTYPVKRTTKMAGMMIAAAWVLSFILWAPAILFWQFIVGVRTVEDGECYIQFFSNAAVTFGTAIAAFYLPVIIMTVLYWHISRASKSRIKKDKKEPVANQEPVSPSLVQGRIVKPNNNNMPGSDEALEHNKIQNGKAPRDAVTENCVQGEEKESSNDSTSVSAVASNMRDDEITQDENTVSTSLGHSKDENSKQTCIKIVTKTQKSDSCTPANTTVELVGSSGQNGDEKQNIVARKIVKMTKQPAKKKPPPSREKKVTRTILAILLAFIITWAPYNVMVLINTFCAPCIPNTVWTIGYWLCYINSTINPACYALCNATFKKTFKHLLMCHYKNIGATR
In words: Allosteric potency against the dissociation of radioligand [3H]N-methylscopolamine from the porcine cardiac Muscarinic acetylcholine receptor M2. The essentials:
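Porcine ventricular membranes: homogenized in 0.32 M sucrose, spun at 300g then 80000g, resuspended in 50 mM Tris-HCl pH 7.4. Labeled with 0.2 nM [3H]NMS for 30 min in 2.6 mM MgHPO4/45 mM Tris-HCl, pH 7.3, 37 °C. Dissociation started with 1 µM atropine plus modulator, sampled up to 2 h (some two-point, 0 and 4 min), then filtered and counted. EC50 is the concentration halving monoexponential k-1 (4–6 concentrations).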

Data set [2] can be described thus: Half life (t1/2) value of the compound. The class given is ADME. A digest of the protocol:
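Chemical hydrolysis followed by UV spectroscopy for 24 h at 20 °C in TRIS-HCl–Mg buffer (3.6 mM MgHPO4, 50 mM TRIS, pH 7.3); half-life of the compound reported in hours.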

A word on the EC50: it is the concentration giving half of the maximal effect. Compound `O=C1c2ccccc2C(=O)N1CCCO/N=C/c1cc[n+](CCC[n+]2ccc(/C=N/OCCCN3C(=O)c4ccccc4C3=O)cc2)cc1` returned a concentration giving a half-maximal response (EC50) in data set [1] of 520 nM. For `O=C1c2ccccc2C(=O)N1CCC[n+]1ccc(CCCc2cc[n+](CCCN3C(=O)c4ccccc4C3=O)cc2)cc1`, in data set [1], a half-maximal response (EC50) required 4870 nM. This EC50 is about 9.4-fold higher than that of the compound before. The compound `O=C1c2ccccc2C(=O)N1CO/N=C/c1cc[n+](CCCCCC[n+]2ccc(/C=N/OCN3C(=O)c4ccccc4C3=O)cc2)cc1` yielded an EC50 in data set [1] of 1400 nM. This EC50 is about 3.5-fold lower than that of the compound before. In data set [1], `O=C1c2ccccc2C(=O)N1CCC[n+]1ccc(CCc2cc[n+](CCCN3C(=O)c4ccccc4C3=O)cc2)cc1` showed an EC50 of 2340 nM. Compared with the last compound, the EC50 is about 1.7-fold higher. Still for that read-out and setting: next, `O=C1c2ccccc2C(=O)N1CC[n+]1ccc(CCCc2cc[n+](CCN3C(=O)c4ccccc4C3=O)cc2)cc1`: 3490 nM; `O=C1c2ccccc2C(=O)N1CCCO/N=C/c1cc[n+](CCCCC[n+]2ccc(/C=N/OCCCN3C(=O)c4ccccc4C3=O)cc2)cc1`: 510 nM. Compound `O=C1c2ccccc2C(=O)N1CO/N=C/c1cc[n+](CCCC[n+]2ccc(/C=N/OCN3C(=O)c4ccccc4C3=O)cc2)cc1` had an EC50 in data set [1] of 1900 nM. This EC50 is about 3.7-fold higher than that of the compound before. In general, half-life refers to the time needed for the level to fall by half in the phase considered. A higher half-life goes with slow decline. Turning to `C[N+](C)(CCCCC[N+](C)(C)CCCN1C(=O)c2ccccc2C1=O)CCCN1C(=O)c2ccccc2C1=O.[Br-].[Br-]`, in data set [2], the half-life was 17.4 h. Also, in data set [1], the EC50 was 1390 nM. The compound `O=C1c2ccccc2C(=O)N1CCCO/N=C/c1cc[n+](CCCC[n+]2ccc(/C=N/OCCCN3C(=O)c4ccccc4C3=O)cc2)cc1` displayed an EC50 in data set [1] of 350 nM. Turning to `O=C1c2ccccc2C(=O)N1CCCC[n+]1ccc(-c2cc[n+](CCCCN3C(=O)c4ccccc4C3=O)cc2)cc1`, in data set [1], the EC50 was 4650 nM. On the same count and under the same terms, next, `O=C1c2ccccc2C(=O)N1CCCC[n+]1ccc(CCc2cc[n+](CCCCN3C(=O)c4ccccc4C3=O)cc2)cc1`: 470 nM. `C[N+](C)(CCCN1C(=O)c2ccccc2C1=O)CCC[N+](C)(C)CCCN1C(=O)c2ccccc2C1=O.[Br-].[Br-]`: the half-life in data set [2] was 14.5 h. In data set [1], it took 3800 nM to reach a half-maximal effect (EC50).

Turning to `C[N+](C)(CCCCCC[N+](C)(C)CCCN1C(=O)c2ccccc2C1=O)CCCN1C(=O)c2ccccc2C1=O.[Br-].[Br-]`, the half-life in data set [2] is 18 h. The compound further returned an EC50 in data set [1] of 1440 nM. In data set [1], `O=C1c2ccccc2C(=O)N1C[n+]1ccc(CCCc2cc[n+](CN3C(=O)c4ccccc4C3=O)cc2)cc1` came in with an EC50 of 50800 nM.

`O=C1c2ccccc2C(=O)N1CCCO/N=C/c1cc[n+](CCCCCC[n+]2ccc(/C=N/OCCCN3C(=O)c4ccccc4C3=O)cc2)cc1` yielded an EC50 in data set [1] of 450 nM. In data set [1], `C[N+](C)(CCCN1C(=O)c2ccccc2C1=O)CCCN1C(=O)c2ccccc2C1=O` yielded an EC50 of 8820 nM. This EC50 lies about 20-fold higher than the previous one. `C[N+](C)(CCCCCCCC[N+](C)(C)CCCN1C(=O)c2ccccc2C1=O)CCCN1C(=O)c2ccccc2C1=O.[Br-].[Br-]` showed a half-life in data set [2] of 35.2 h. This compound also displayed an EC50 in data set [1] of 570 nM. Taken in the same sequence, the figures for `C[N+](C)(CCCCCCC[N+](C)(C)CCCN1C(=O)c2ccccc2C1=O)CCCN1C(=O)c2ccccc2C1=O.[Br-].[Br-]` were 16.4 h and 370 nM.

As to `C[N+](C)(CCCCCCCCCC[N+](C)(C)CCCN1C(=O)c2ccccc2C1=O)CCCN1C(=O)c2ccccc2C1=O.[Br-].[Br-]`, the half-life in data set [2] was 19.3 h. In data set [1], this compound registered an EC50 of 530 nM. In the case of `O=C1c2ccccc2C(=O)N1CO/N=C/c1cc[n+](CCC[n+]2ccc(/C=N/OCN3C(=O)c4ccccc4C3=O)cc2)cc1`, the EC50 in data set [1] was 510 nM.

In turn, `C[N+](C)(CCCC[N+](C)(C)CCCN1C(=O)c2ccccc2C1=O)CCCN1C(=O)c2ccccc2C1=O.[Br-].[Br-]` gave a half-life in data set [2] of 14 h. In data set [1], the EC50 is 2690 nM.

Turning to `O=C1c2ccccc2C(=O)N1CCCC[n+]1ccc(CCCc2cc[n+](CCCCN3C(=O)c4ccccc4C3=O)cc2)cc1`, in data set [1], the EC50 stood at 630 nM. This counts as sub-micromolar.

Source of the values: ChEMBL document CHEMBL1132599, “Bisquaternary ligands of the common allosteric site of M2 acetylcholine receptors: search for the minimum essential distances between the pharmacophoric elements” (J Med Chem, 1999).
